Measurements taken from ChEMBL document CHEMBL3400013, “Synthesis and biological activity evaluation of hydrazone derivatives based on a Tröger's base skeleton” (Bioorg Med Chem, 2015).
Calls of active or inactive are those of the source. The rule behind the calls is not given here.

Tests used:
[1] = system: Enterococcus faecalis; assay: Antimicrobial activity against Enterococcus faecalis CCM 4224 up to 200 uM after 24 to 48 hrs by broth microdilution method; format: functional, organism-based
[2] = Metal chelating activity of the compound assessed as formation of Mg2+ complex by UV-vis spectrometry; format: physicochemical
[3] = system: Staphylococcus haemolyticus; assay: Antimicrobial activity against methicillin-resistant Staphylococcus haemolyticus A1/16568 up to 200 uM after 24 to 48 hrs by broth microdilution method; format: functional, organism-based
[4] = Cytostatic activity against human p53-/- HCT116 cells after 72 hrs by MTT assay; format: functional, cell-based; conditions: HCT-116, 72 h
Procedure, shortened: (§1)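 Cells were seeded at 25,000–30,000 per well and pre-incubated for 24 h at 37°C in 5% CO2. Four-fold compound dilutions were added in duplicate and incubated for 72 h. MTT was added for 1–4 h, and formazan was dissolved in 10% aq SDS (pH 5.5) overnight at 37°C. OD was read at 540 nm. IC50 came from dose-response curves, mean ± SD of eight independent experiments.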

[5] = system: K562; assay: Selectivity index, ratio of IC50 for human MRC5 cells to IC50 for human K562 cells; format: functional
[6] = system: BJ; assay: Cytostatic activity against human BJ cells after 72 hrs by MTT assay; format: ADME, cell-based; procedure, shortened: as §1
[7] = system: BJ; assay: Selectivity index, ratio of IC50 for human BJ cells to IC50 for human CCRF-CEM cells; format: functional; conditions: pooled result: one value given for 2 cell lines, strains, targets or settings
[8] = system: Staphylococcus aureus; assay: Antimicrobial activity against Staphylococcus aureus CCM 3953 up to 200 uM after 24 to 48 hrs by broth microdilution method; format: functional, organism-based
[9] = system: MRC5; assay: Selectivity index, ratio of IC50 for human MRC5 cells to IC50 for human K562-TAX cells; format: functional
[10] = system: Nucleic Acid; assay: Binding affinity to DNA (unknown origin) assessed as DNA intercalation by UV-visible spectrophotometry in presence of Cu2+; format: nucleic-acid assay
[11] = system: HCT-116; assay: Selectivity index, ratio of IC50 for human MRC5 cells to IC50 for human HCT116 cells; format: functional
[12] = system: CEM-DNR; assay: Selectivity index, ratio of IC50 for human MRC5 cells to IC50 for human CEM-DNR cells; format: functional
[13] = system: A549; assay: Selectivity index, ratio of IC50 for human BJ cells to IC50 for human A549 cells; format: functional
[14] = Cytostatic activity against human HCT116 cells after 72 hrs by MTT assay; format: functional, cell-based; conditions: HCT-116, 72 h; procedure, shortened: as §1
[15] = system: Pichia kudriavzevii; assay: Antifungal activity against Candida crusei up to 200 uM after 24 to 48 hrs by broth microdilution method; format: functional, organism-based
[16] = system: Nucleic Acid; assay: Binding affinity to DNA (unknown origin) assessed as DNA intercalation by UV-visible spectrophotometry in presence of Fe3+; format: nucleic-acid assay
[17] = system: Escherichia coli; assay: Antimicrobial activity against multidrug-resistant Escherichia coli C/16702 up to 200 uM after 24 to 48 hrs by broth microdilution method; format: functional, organism-based
[18] = system: Nucleic Acid; assay: Binding affinity to DNA (unknown origin) assessed as DNA intercalation by UV-visible spectrophotometry in presence of Zn2+; format: nucleic-acid assay
[19] = Metal chelating activity of the compound assessed as formation of Ca2+ complex by UV-vis spectrometry; format: physicochemical
[20] = Metal chelating activity of the compound assessed as formation of Co2+ complex by UV-vis spectrometry; format: physicochemical
[21] = system: Nucleic Acid; assay: Binding affinity to DNA (unknown origin) assessed as DNA intercalation by UV-visible spectrophotometry in presence of Co2+; format: nucleic-acid assay
[22] = system: HCT-116; assay: Selectivity index, ratio of IC50 for human MRC5 cells to IC50 for human p53-/- HCT116 cells; format: functional
[23] = system: Escherichia coli; assay: Antimicrobial activity against Escherichia coli CCM 3954 up to 200 uM after 24 to 48 hrs by broth microdilution method; format: functional, organism-based
[24] = system: Candida albicans; assay: Antifungal activity against Candida albicans up to 200 uM after 24 to 48 hrs by broth microdilution method; format: functional, organism-based
[25] = Metal chelating activity of the compound assessed as formation of Ni2+ complex by UV-vis spectrometry; format: physicochemical
[26] = Metal chelating activity of the compound assessed as formation of Cr3+ complex by UV-vis spectrometry; format: physicochemical
[27] = Cytostatic activity against human K562-TAX cells after 72 hrs by MTT assay; format: functional, cell-based; procedure, shortened: as §1
[28] = system: Pseudomonas aeruginosa; assay: Antimicrobial activity against Pseudomonas aeruginosa CCM 395 up to 200 uM after 24 to 48 hrs by broth microdilution method; format: functional, organism-based
[29] = system: BJ; assay: Selectivity index, ratio of IC50 for human BJ cells to IC50 for human K562-TAX cells; format: functional
[30] = system: Candida parapsilosis; assay: Antifungal activity against Candida parapsilosis up to 200 uM after 24 to 48 hrs by broth microdilution method; format: functional, organism-based
[31] = system: Candida tropicalis; assay: Antifungal activity against Candida tropicalis up to 200 uM after 24 to 48 hrs by broth microdilution method; format: functional, organism-based
[32] = system: BJ; assay: Selectivity index, ratio of IC50 for human BJ cells to IC50 for human p53-/- HCT116 cells; format: functional
[33] = Cytostatic activity against human CEM-DNR cells after 72 hrs by MTT assay; format: functional, cell-based; procedure, shortened: as §1
[34] = system: Pseudomonas aeruginosa; assay: Antimicrobial activity against multidrug-resistant Pseudomonas aeruginosa A/16575 up to 200 uM after 24 to 48 hrs by broth microdilution method; format: functional, organism-based
[35] = system: Staphylococcus aureus; assay: Antimicrobial activity against methicillin-resistant Staphylococcus aureus MRSA 4591 up to 200 uM after 24 to 48 hrs by broth microdilution method; format: functional, organism-based
[36] = system: MRC5; assay: Cytostatic activity against human MRC5 cells after 72 hrs by MTT assay; format: ADME, cell-based; conditions: MRC5, 72 h; procedure, shortened: as §1
[37] = system: Nucleic Acid; assay: Binding affinity to DNA (unknown origin) assessed as DNA intercalation by UV-visible spectrophotometry; format: nucleic-acid assay
[38] = Metal chelating activity of the compound assessed as formation of Mn2+ complex by UV-vis spectrometry; format: physicochemical
[39] = system: BJ; assay: Selectivity index, ratio of IC50 for human BJ cells to IC50 for human CEM-DNR cells; format: functional
[40] = system: BJ; assay: Selectivity index, ratio of IC50 for human BJ cells to IC50 for human HCT116 cells; format: functional
[41] = system: K562; assay: Cytostatic activity against human K562 cells after 72 hrs by MTT assay; format: functional, cell-based; conditions: K562, 72 h; procedure, shortened: as §1
[42] = system: A549; assay: Selectivity index, ratio of IC50 for human MRC5 cells to IC50 for human A549 cells; format: functional
[43] = Metal chelating activity of the compound assessed as formation of Fe3+ complex by UV-vis spectrometry; format: physicochemical
[44] = system: CCRF-CEM; assay: Cytostatic activity against human CCRF-CEM cells after 72 hrs by MTT assay; format: functional, cell-based; procedure, shortened: as §1
[45] = system: A549; assay: Cytostatic activity against human A549 cells after 72 hrs by MTT assay; format: functional, cell-based; conditions: A549, 72 h; procedure, shortened: as §1
[46] = Metal chelating activity of the compound assessed as formation of Zn2+ complex by UV-vis spectrometry; format: physicochemical
[47] = Metal chelating activity of the compound assessed as formation of Cu2+ complex by UV-vis spectrometry; format: physicochemical
[48] = system: Nucleic Acid; assay: Binding affinity to DNA (unknown origin) assessed as DNA intercalation by UV-visible spectrophotometry in presence of Ni2+; format: nucleic-acid assay
[49] = Metal chelating activity of the compound assessed as formation of Fe2+ complex by UV-vis spectrometry; format: physicochemical
[50] = system: BJ; assay: Selectivity index, ratio of IC50 for human BJ cells to IC50 for human K562 cells; format: functional

Compound: O=C(N/N=C/c1cc([N+](=O)[O-])ccc1O)c1ccc2c3c(ccc2c1)N1Cc2c(ccc4cc(C(=O)N/N=C/c5cc([N+](=O)[O-])ccc5O)ccc24)N(C3)C1
- Activity [1]: inactive
- Activity [2]: Not Active
- Activity [3]: inactive
- IC50 [4]: > 100 µM
- Ratio IC50 [5]: 0.9
- IC50 [6]: > 100 µM
- Ratio IC50 [7]: 0.9
- Activity [8]: inactive
- Ratio IC50 [9]: 0.9
- Activity [10]: Active
- Ratio IC50 [11]: 0.9
- Ratio IC50 [12]: 0.9
- Ratio IC50 [13]: 0.9
- IC50 [14]: > 100 µM
- Activity [15]: inactive
- Activity [16]: Active
- Activity [17]: inactive
- Activity [18]: Active
- Activity [19]: Not Active
- Activity [20]: Active
- Activity [21]: Active
- Ratio IC50 [22]: 0.9
- Activity [23]: inactive
- Activity [24]: inactive
- Activity [25]: Active
- Activity [26]: Not Active
- IC50 [27]: > 100 µM
- Activity [28]: inactive
- Ratio IC50 [29]: 0.9
- Activity [30]: inactive
- Activity [31]: inactive
- Ratio IC50 [32]: 0.9
- IC50 [33]: > 100 µM
- Activity [34]: inactive
- Activity [35]: inactive
- IC50 [36]: 88.8 µM
- Activity [37]: inactive
- Activity [38]: Not Active
- Ratio IC50 [39]: 0.9
- Ratio IC50 [40]: 0.9
- IC50 [41]: > 100 µM
- Ratio IC50 [42]: 0.9
- Activity [43]: Active
- IC50 [44]: > 100 µM
- IC50 [45]: > 100 µM
- Activity [46]: Active
- Activity [47]: Active
- Activity [48]: Active
- Activity [49]: Not Active
- Ratio IC50 [50]: 0.9
